The subject of data set [1] is MDA-MB-231. Briefly: Cytotoxicity against human MDA-MB-231 cells at 50 uM after 3 hrs by MTT assay. It counts as cell-based. The settings on record: mda-mb-231, 3 h. Put shortly:
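MTT conversion read-out, following Denisot et al. Tested at 2.5, 10 and 50 µM with 3 h incubation.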

The target of data set [2] is T1, 17-beta-hydroxysteroid dehydrogenase type 1 (Homo sapiens) (UniProt P14061).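 Further: enzyme source was human placental cytosol with tritiated estrone as substrate, 10 min reaction, conversion quantified by HPLC.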
T1 sequence (whole entry): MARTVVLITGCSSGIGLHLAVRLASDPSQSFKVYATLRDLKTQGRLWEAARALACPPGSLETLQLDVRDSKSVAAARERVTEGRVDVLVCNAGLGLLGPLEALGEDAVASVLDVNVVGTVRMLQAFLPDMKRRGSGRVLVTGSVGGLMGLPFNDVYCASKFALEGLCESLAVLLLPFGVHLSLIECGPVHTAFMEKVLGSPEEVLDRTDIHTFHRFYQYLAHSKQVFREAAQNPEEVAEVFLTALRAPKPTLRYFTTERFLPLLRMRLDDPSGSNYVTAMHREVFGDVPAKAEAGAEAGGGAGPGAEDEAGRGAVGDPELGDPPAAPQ
The settings on record: at 1 µM.

Data set [3] addresses T2, Estradiol 17-beta-dehydrogenase 2 (Mus musculus) (UniProt P51658).
T2 sequence (whole entry): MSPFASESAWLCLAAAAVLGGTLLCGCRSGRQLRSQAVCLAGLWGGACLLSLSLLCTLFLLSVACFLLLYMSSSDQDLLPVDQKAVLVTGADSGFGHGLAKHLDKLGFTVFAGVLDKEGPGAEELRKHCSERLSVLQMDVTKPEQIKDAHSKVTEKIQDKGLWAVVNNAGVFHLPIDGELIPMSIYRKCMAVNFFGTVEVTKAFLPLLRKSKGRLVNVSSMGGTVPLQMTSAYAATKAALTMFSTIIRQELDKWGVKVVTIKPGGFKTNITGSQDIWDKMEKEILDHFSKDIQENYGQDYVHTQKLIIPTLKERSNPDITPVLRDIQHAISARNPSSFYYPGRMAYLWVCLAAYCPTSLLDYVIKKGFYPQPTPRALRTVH
Briefly: Inhibition of 17beta-HSD2 in mouse liver microsomal fraction assessed as inhibition of [3H]E2 conversion to E1 at 1 uM by scintillation counting analysis. It counts as microsomes. In short, it runs like this:
(§1)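 Cell-free assay measuring percent inhibition of the E2-to-E1 transformation. Enzyme source was the microsomal fraction of rat or mouse liver, or of Callithrix jacchus placenta for the marmoset.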

In data set [4] the target is T3, Estradiol 17-beta-dehydrogenase 2 (Rattus norvegicus) (UniProt Q62730).
T3 sequence (whole entry): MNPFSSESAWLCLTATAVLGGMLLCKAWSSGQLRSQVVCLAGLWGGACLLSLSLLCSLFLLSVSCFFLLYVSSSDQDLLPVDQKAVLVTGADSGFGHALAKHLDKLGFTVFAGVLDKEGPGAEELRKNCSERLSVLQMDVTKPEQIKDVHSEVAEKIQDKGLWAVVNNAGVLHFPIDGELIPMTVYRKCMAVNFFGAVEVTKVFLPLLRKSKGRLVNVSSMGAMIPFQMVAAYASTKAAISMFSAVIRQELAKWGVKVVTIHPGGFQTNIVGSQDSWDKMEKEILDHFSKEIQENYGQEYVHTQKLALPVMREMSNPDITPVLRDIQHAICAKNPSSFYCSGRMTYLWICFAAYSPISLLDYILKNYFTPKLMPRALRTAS
Description: Inhibition of 17beta-HSD2 in rat liver microsomal fraction assessed as inhibition of [3H]E2 conversion to E1 at 1 uM by scintillation counting analysis. It counts as microsomes. In short, it runs like this:
as §1
(Liver microsomes are a subcellular fraction often used to study metabolism.)

Data set [5] has as its target T4, 17-beta-hydroxysteroid dehydrogenase type 2 (Homo sapiens) (UniProt P37059).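 Further: [3H]estradiol served as substrate, with HPLC analysis after 20 min.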
T4 sequence (whole entry): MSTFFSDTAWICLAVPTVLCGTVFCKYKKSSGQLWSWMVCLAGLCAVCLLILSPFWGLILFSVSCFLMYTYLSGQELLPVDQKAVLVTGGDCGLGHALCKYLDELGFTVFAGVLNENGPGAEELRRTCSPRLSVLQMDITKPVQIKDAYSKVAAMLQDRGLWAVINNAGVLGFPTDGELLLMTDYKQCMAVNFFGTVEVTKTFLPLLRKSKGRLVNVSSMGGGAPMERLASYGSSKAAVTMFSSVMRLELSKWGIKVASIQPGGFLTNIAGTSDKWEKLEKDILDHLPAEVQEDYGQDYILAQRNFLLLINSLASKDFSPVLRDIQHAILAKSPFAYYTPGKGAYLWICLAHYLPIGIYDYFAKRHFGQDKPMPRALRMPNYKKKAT
To be noted: Placenta, Microsomal, at 1 µM.

Data set [6] has as its target 11-beta-hydroxysteroid dehydrogenase 1 (Homo sapiens, UniProt P28845). Briefly: Inhibition of human recombinant 11beta-HSD1 expressed in HEK293 cell using [1,2-3H]Cortisone as substrate at 2 uM after 10 mins by scintillation counting analysis. It counts as cell-based. In short, it runs like this:
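Recombinant human 11β-HSD1 or 11β-HSD2 stably transfected in HEK-293 cells, following a previously described procedure.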

The target in data set [7] is T5, Peroxisomal multifunctional enzyme type 2 (Homo sapiens) (UniProt P51659).
T5 sequence (whole entry): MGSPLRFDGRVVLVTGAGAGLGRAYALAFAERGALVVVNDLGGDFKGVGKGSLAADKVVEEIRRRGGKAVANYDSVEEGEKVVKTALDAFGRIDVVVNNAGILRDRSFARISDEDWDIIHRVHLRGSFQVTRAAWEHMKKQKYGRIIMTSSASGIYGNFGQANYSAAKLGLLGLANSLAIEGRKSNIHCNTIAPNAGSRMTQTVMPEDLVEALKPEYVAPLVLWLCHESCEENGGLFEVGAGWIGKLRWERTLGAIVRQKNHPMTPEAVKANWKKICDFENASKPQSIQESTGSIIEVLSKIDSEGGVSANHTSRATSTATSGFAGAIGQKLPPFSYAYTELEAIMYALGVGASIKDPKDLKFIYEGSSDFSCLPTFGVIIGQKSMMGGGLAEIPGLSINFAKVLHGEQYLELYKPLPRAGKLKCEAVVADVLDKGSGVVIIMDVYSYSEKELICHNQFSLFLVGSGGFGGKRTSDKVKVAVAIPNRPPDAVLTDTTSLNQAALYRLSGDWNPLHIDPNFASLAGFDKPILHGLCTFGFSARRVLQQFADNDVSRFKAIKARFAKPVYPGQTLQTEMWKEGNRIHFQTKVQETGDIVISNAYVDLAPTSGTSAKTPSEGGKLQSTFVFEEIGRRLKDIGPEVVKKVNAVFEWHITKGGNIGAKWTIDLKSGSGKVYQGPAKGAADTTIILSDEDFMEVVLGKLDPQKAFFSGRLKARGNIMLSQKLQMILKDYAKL
Briefly: Inhibition of human recombinant 17beta-HSD4 SDR domain expressed in Escherichia coli using [6,7-3H]E2 as substrate at 1 uM by scintillation counting analysis.

The species named for data set [8] is Callithrix jacchus. Description: Inhibition of 17beta-HSD2 in common marmoset placental microsomal fraction assessed as inhibition of [3H]E2 conversion to E1 at 1 uM by scintillation counting analysis. It counts as microsomes. The settings on record: Placenta. In short, it runs like this:
as §1

Each structure is given as a SMILES string. Active and inactive are the calls of the source. The calls are words filed in the database; no cut-off is given here. A value given as a limit tells only on which side of the number the result lay.

11-beta-hydroxysteroid dehydrogenase 1, sequence (P28845 whole entry, looked up): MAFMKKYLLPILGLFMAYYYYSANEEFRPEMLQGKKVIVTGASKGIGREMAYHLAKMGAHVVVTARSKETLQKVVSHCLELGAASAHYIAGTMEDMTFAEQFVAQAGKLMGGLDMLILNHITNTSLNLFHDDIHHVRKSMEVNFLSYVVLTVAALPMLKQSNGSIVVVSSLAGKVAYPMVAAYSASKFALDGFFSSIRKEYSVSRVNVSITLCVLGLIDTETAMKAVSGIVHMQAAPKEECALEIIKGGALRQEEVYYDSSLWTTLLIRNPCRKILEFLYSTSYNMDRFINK

The inhibition is the change of the read-out against control, counted positive when it falls. Consider `COc1cccc(N(C)C(=O)c2ccc(-c3cccc(OC)c3F)s2)c1`, for which, in data set [1], the Activity entry is on record as “Non-toxic”. For the same compound, the inhibition amounted to 17% in data set [2]; 26% in data set [3]; 93% in data set [5]; 9% in data set [6]; 45% in data set [8]. Also, the inhibition result in data set [4] and in data set [7] was “inactive” each time.

For `COc1cccc(-c2ccc(C(=O)N(C)Cc3cccc(O)c3)s2)c1F`, the Activity result in data set [1] is “Non-toxic”. For the same compound, the inhibition in data set [2] is under 10%; in data set [3] it was 65%; in data set [4] it was 25%; in data set [5], 89%; in data set [6], 68%; in data set [8], 47%. For the same compound, the inhibition entry in data set [7] is “inactive”.

For the origin of these results see ChEMBL document CHEMBL2321834 (J Med Chem, 2013).
